# Values without a mark were called inactive. Inconclusive results are not listed. Activity calls are given as the source filed them.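 How the source made its calls, unless noted: active means cell viability at or below a set limit in both duplicate runs, the limit being the all-compound median minus 4 SD (cut at about 23% in these data, passing the limit was not always enough); inconclusive means no clear call, values can overlap the other calls; inactive means the rest.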
# Legend:
# [1] = S. cerevisiae growth inhibition in permissive medium (OD615), pilot counter-assay for S. cerevisiae lifespan shortening project, permissive growth control (AID 705;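 active means growth inhibition above 25% in both replicates, a cutoff set 3 SD above the mean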); details: OD615, 24 h, at 10 µM, hits give high values
# Procedure, shortened: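 assay system = Saccharomyces cerevisiae strain carrying genetically modified DeaD replicative-lifespan system | medium = SC raffinose/galactose permissive medium | dosing = 10 µM single dose, 0.25% DMSO | schedule = 24 h compound exposure at 30 °C after 4 h pre-growth | measured by = OD at 615 nm | read-out basis = growth inhibition from lowered OD615 after 24 h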
# [2] = S. cerevisiae growth inhibition in restrictive medium, OD615, pilot screen, restrictive growth control, yeast lifespan reduction project (AID 706;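 active means growth inhibition above a set limit, 3 SD over mean compound inhibition, in both replicates, cut at about 43% in these data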;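 further: modified DeaD lifespan yeast strain shifted to restrictive glucose medium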); details: OD615, 48 h, at 10 µM, hits give high values
# Procedure, shortened: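 Buffer or medium: CSMM-D glucose medium. Material: genetically modified Saccharomyces cerevisiae, DeaD replicative lifespan assay strain. Times: 48 h compound exposure at 30 °C. Measured by: optical density at 615 nm.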
# [3] = doxorubicin toxicity protection in MRP-1 cells – H69AR cells, CellTiter-Glo, duplicate, MRP-1 activator project, pilot screen (AID 807;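 active means viability increase at or above a cutoff of the median across tested compounds plus 3 SD, cut at about 8.5% in these data, passing the limit was not always enough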;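 further: compound pretreatment 18-22 h then 72 h combined with doxorubicin; 0% = doxorubicin alone and 100% = vehicle without doxorubicin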); details: H69AR viability with doxorubicin, CellTiter-Glo luminescence; at 10 µM; hits give high values
# [4] = viability of HCT116 without oncogenic beta-catenin – human colon tumor cells, pilot screen (AID 823); details: HCT116 beta-catenin knockout viability, CellTiter-Glo, 60 h; at 10 µM; hits give low values;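 further: 0% = wells killed by 20 µM Hyamine and 100% = untreated DMSO cell wells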
# [5] = viability of PTEN-null HCT116 cells – cell-based, HCT116 clonal line, CellTiter-Glo, pilot screen (AID 824;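 active means viability at or below 27.92% in each of two runs, the all-compound median minus 4 SD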;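 further: 0% = 20 µM Hyamine control and 100% = vehicle cell control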); details: HCT116 PTEN-deleted viability, 60 h, at 10 µM, hits give low values
# [6] = RAM pathway blockade in budding yeast – dse1pr::URA3 reporter, 5-FOA selection, pilot screen (AID 869;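 active means inhibition over a set limit, the all-compound mean plus 3 SD, in both replicate runs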;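 further: 0% = DMSO wells with no growth and 100% = 10 µM 1-NA-PP1 with full growth; RAM network block rescues cells from 5-FOA so hits raise OD615 growth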); details: S. cerevisiae dse1pr::URA3 5-FOA growth, OD615, 2 d; at 10 µM; hits give high values; strain carries analog-sensitive mutant Cbk1 kinase
# [7] = RAM signaling pathway blockade in yeast – S. cerevisiae, Pdr1DBD-CYC8 efflux-inhibited sensitized strain, primary screen (AID 1298;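 active means RAM network inhibition above 8.4% in each of two replicates, 3 SD over the compound average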;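 further: 0% = DMSO untreated cells without growth and 100% = 10 µM 1-NA-PP1 full growth; higher means more yeast growth rescued from 5-FOA killing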); details: S. cerevisiae cbk1-as DSE1-URA3 strain, 5-FOA growth OD615, 2 d; at 50 µM; hits give high values
SMILES,growth inhibition [1],growth inhibition [2],viability increase [3],viability [4],viability [5],inhibition [6],RAM network inhibition [7]
Cc1c(NC(=O)OCCSc2nc(N(C)C)nc(N(C)C)n2)sc(=S)n1C,2.93%,3.13%,-0.48%,83%,76%,2.92%,1.79%
CCCCCn1c(CNC(=O)CCC)nc2ccccc21,-7.29%,-2.36%,-2.97%,101%,96.4%,2.5%,0.64%
COc1cccc(CN2C(=O)CCC2(C)C(=O)NC2CCCCC2)c1 (configuration not stated),-6.64%,1.03%,0.54%,107%,100%,-0.375%,0.22%
COc1ccccc1N(CC(=O)Nc1ccccc1C)S(C)(=O)=O,-5.63%,-10.8%,-3.72%,94.7%,95.7%,1.12%,1.62%
O=C(c1cc(-c2ccccc2O)on1)N1CCCC1,-4.15%,-3.9%,-4.17%,105%,90.7%,3.37%,6.42%
O=C(O)C1CCCN1S(=O)(=O)c1ccc(Cl)c(Cl)c1 (configuration not stated),-5.33%,-3.77%,-1.74%,98.6%,106%,-0.11%,1.89%
O=C(CN(Cc1ccc(F)cc1)S(=O)(=O)c1ccccc1)N1CCCCC1,-9.46%,-3.51%,-2.51%,97.3%,89.8%,0.975%,4.25%
CCOC(=O)c1ccc(NC2c3ccccc3C(=O)N2c2cccnc2)cc1 (configuration not stated),0.43%,1.2%,-3.72%,65.5%,67.6%,0.67%,2.21%
CCOC(=O)c1c(-c2ccc(C)o2)csc1N,4.88%,0.615%,-2.73%,97%,93.8%,1.57%,4.1%
COc1cc(NC(=O)CN2CC(c3ccccc3)CC2=O)cc(OC)c1 (configuration not stated),-20.8%,-10.4%,0.18%,100%,99.4%,1.27%,1.83%
COc1cc(OC)cc(-c2cc(NC(C)=O)n[nH]2)c1,-4.33%,6.38%,-3.17%,90.8%,91.3%,0.965%,4.1%
COCCNC(=O)c1cc2c(=O)n(C)c3ccccc3c2n1C,-11.1%,-7.54%,-4.57%,84.4%,84.4%,2.69%,0.36%
CCSc1nc2c([nH]c3ccccc32)c(=O)n1C,-14.2%,-9.45%,-4.7%,105%,100%,3.67%,0.53%
Cc1occc1-c1nnc(SCCCC(=O)c2ccc(F)cc2)n1C,-1.02%,3.81%,0.66%,74.4%,87.4%,1.5%,6.28%
CCCCCn1c(SCc2cccc(C)c2)nc2c1c(=O)[nH]c(=O)n2C,-12.8%,-18.8%,-7.54%,70.1%,66.4%,1.67%,5.94%
COC(=O)c1c(N)sc(C(C)=O)c1C,-7.62%,-6.67%,-2.35%,98.4%,94.8%,1.72%,5.34%
CN1C(=O)CC(N2CCN(c3ncccn3)CC2)C1=O (configuration not stated),1.35%,-4.12%,0.31%,103%,100%,0.77%,5.07%
O=C(CN1CC(c2ccccc2)CC1=O)Nc1ccc2c(c1)OCO2 (configuration not stated),-7.38%,0.29%,-1.16%,98%,101%,0.205%,1.31%

SMILES,growth inhibition [1],growth inhibition [2],viability increase [3],viability [4],viability [5],inhibition [6],RAM network inhibition [7]
c1ccc(N2CCN(c3ncnc4c3oc3ccccc34)CC2)cc1,-16.2%,9.12%,-0.47%,96%,100%,-0.03%,8.18%
Cc1nc(SC(C)C)[nH]c(=O)c1Cc1ccccc1,-14.9%,-4.47%,-0.89%,98.4%,91.8%,1.1%,3.52%
CCOc1ccc(NC(=O)CCS(=O)(=O)c2cccc3nsnc23)cc1,-1.9%,-3.6%,-3.08%,101%,93.7%,1.31%,2.36%
Cc1ccc(CNC(=O)CS(=O)Cc2nc(-c3cccs3)oc2C)cc1 (configuration not stated),13.6%,57.4% (active),-2.97%,90.5%,92.7%,1.67%,2.88%
CCOC(=O)c1sc(NC(=O)c2cc(S(=O)(=O)N3CCOCC3)ccc2C)nc1C,-4.69%,-10.3%,-2.11%,92.3%,86.6%,0.57%,6.77%
COc1ccc(N=C(C)C2=C(O)COC2=O)cc1,-1.31%,5.13%,-3.62%,97.6%,99%,1.12%,5.23%
Cc1cc(C(=O)CN2CC(C)OC(C)C2)c(C)n1-c1ccccc1 (configuration not stated),0.61%,-5.6%,-1.04%,97.6%,99.6%,1.83%,7.04%
Cc1onc(-c2ccccc2Cl)c1C(=O)NCc1ccc2c(c1)cc(C)n2C,-6.07%,-12.7%,-3.02%,95.5%,84.6%,1.93%,5.14%
CC(=O)CCc1c(C)c2cccc(C)c2[nH]c1=O,1.6%,1.5%,-3.1%,93.4%,96.5%,2.75%,3.81%
Cc1nc2ccccn2c1C(=O)NC1CCCCC1,4.45%,1.56%,-1.3%,101%,103%,1.17%,-0.77%
CC(=O)Nc1nc2ccccc2n1CCN(C)C,-5.31%,-3.15%,-0.15%,99.3%,103%,2.95%,7.04%
CCCc1cc(C(=O)Nc2sc(C)c(CC)c2C#N)no1,-6.42%,-11.2%,2.26%,102%,101%,1.42%,0.53%
O=C(CN1CCN(Cc2ccc(Cl)cc2)C1=O)NCCN1CCCC1,1.2%,9.72%,-0.85%,107%,96.7%,1.54%,1.2%
Cc1cc(C)c(C)c(OCC(=O)NCCN(C)C)c1,-11.6%,-3.56%,-1.08%,91%,91.3%,0.79%,0.26%
O=C1c2ccccc2C(=O)N1CCCc1nc(-c2ccc(Cl)cc2)no1,-1.86%,-5.26%,-1.79%,102%,100%,4.25%,2.37%
Cc1ccccc1NS(=O)(=O)c1cccc(-c2nnc(-c3ccccc3)o2)c1,-8.74%,-5.78%,-0.75%,93.6%,85.7%,3.65%,4.08%
Cc1ccc(S(=O)(=O)Cc2ccc(C(=O)N3CCN(c4ccc(F)cc4)CC3)o2)cc1,-9.22%,-15.2%,-6.28%,33%,23.3% (active),0.575%,4.81%
COc1ccccc1Nc1cc(C(=O)NCCCN2CCOCC2)c2ccccc2n1,-7.99%,-0.795%,-3.47%,89.1%,91.4%,0.455%,0.58%
